Reference: article PMC7579299 (Anti-Inflammatory & Anti-Allergy Agents in Medicinal …, 2020)

Experiments:
[1] = test system: Human Red Blood Cell (HRBC) membrane; assay: HRBC membrane stabilization method; format: cell-based
Method in brief: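 Human red blood cell membrane stabilization assay, run in quadruplicate with diclofenac as reference. Hemolysis in distilled water was taken as 100%. Protection was calculated as % inhibition of hemolysis = 100 × (OD control − OD sample)/OD control.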

[2] = test system: MCF-7 (human breast cancer); assay: Anticancer MTT assay, breast cancer cells; format: cell-based
Method in brief: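 MCF-7 cells grown in DMEM with 10% FBS, penicillin and streptomycin at 37°C in 5% CO₂. About 5000 cells/well were exposed to test compound at 50-500 µg/mL (1 mg/ml DMSO working solution, 0.45-micron filtered) for 24, 48 or 72 h. MTT was added for 2 h, then lysis buffer for 4 h, and A570 was read. Viability = mean OD/control OD × 100.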

For `O=C(O)Cc1ccccc1Nc1c(Cl)cccc1Cl` [Diclofenac], the IC50 ([1]; Homo sapiens, Erythrocyte, read-out: HRBC membrane protection IC50) was 0.15 µM and the “HRBC membrane average protection” value ([1]; n=4) was 82.15%.
With `COc1cccc2c1C(=O)c1c(O)c3c(c(O)c1C2=O)C[C@@](O)(C(=O)CO)C[C@@H]3O[C@H]1C[C@H](N)[C@H](O)[C@H](C)O1` [Doxorubicin] the “Relative percentage activity (anticancer)” value [2] was 89.47 ± 2.87%.
